Target: Hck^3D V284C (Homo sapiens, UniProt P08631, V276C)
Test: Inhibitor IC50 determination, fluorescent SFK peptide kinase assay
Assay type: biochemical
Conditions: 1 mM ATP
Procedure, shortened: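 Kinase concentrations were set in the linear range by prior titration: Src3D WT or V284C at 7.5 nM, Hck3D WT or V284C at 5 nM. Kinase was incubated 30 min with test compound (30 μM top, 3-fold serial dilutions, 10 points) and 1 mM ATP in HEPES pH 7.5 buffer with MgCl2, EGTA, BSA, vanadate and BME. Then 20 μM pyrene-labelled SFK peptide was added for 2 h. Fluorescence was read at ex 344/em 405 nm, in triplicate.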

Hck^3D V284C, sequence (P08631 81-526 V276C): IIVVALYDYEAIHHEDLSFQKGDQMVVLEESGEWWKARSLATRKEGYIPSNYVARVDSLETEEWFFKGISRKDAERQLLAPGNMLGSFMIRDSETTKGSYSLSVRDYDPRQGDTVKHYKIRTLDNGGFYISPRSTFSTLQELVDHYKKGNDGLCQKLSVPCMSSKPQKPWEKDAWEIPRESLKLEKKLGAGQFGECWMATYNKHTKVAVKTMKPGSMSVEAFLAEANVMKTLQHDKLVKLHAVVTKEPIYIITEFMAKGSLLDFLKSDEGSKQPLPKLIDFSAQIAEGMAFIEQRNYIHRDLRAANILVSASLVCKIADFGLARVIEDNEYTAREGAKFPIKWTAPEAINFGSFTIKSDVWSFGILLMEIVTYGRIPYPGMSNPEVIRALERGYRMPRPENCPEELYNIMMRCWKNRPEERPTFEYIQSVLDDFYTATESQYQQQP

SMILES	inhibition of Hck V284C (IC50, Figure 4C)
COCCn1c(/C=C(/C#N)C(=O)NC(C)C)c(-c2ccc(Cl)cc2)c2c(N)ncnc21 [compound 1, (E)- & (Z)-3-(4-Amino-5-(4-chlorophenyl)-7-(2-methoxyethyl)-7H-pyrrolo[2,3-d]pyrimidin-6-yl)-2-cyano-N-isopropylacrylamide]	potently inhibited
COCCn1c(/C=C(/C#N)C(=O)NC(C)C)c(-c2ccc(Oc3ccccc3)cc2)c2c(N)ncnc21 [compound 2, (E)- & (Z)-3-(4-Amino-7-(2-methoxyethyl)-5-(4-phenoxyphenyl)-7H-pyrrolo[2,3-d]pyrimidin-6-yl)-2-cyano-N-isopropylacrylamide]	potently inhibited

— article PMC6474823 (Molecular cell, 2019)
